Measured values as given in ChEMBL document CHEMBL4052828, “Discovery of 4-((7H-Pyrrolo[2,3-d]pyrimidin-4-yl)amino)-N-(4-((4-methylpiperazin-1-yl)methyl)phenyl)-1H-pyrazole-3-carboxamide (FN-1501), an FLT3- and CDK-Kinase Inhibitor with Potentially High Efficiency against Acute Myelocytic Leukemia” (J Med Chem, 2018).

Tests used:
CDK2/Cyclin A1 = CDK2/Cyclin A1 (Homo sapiens, UniProt P24941); assay: Inhibition of human CDK2/Cyclin A1 using histone H1 as substrate preincubated for 20 mins followed by [gamma-33P]-ATP addition measure after 120 mins by filter binding method; assay type: protein-complex assay
Summary of the method: (§1)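 Compound preincubated with kinase 20 min at room temperature. Filter-binding read-out, curve-fitted IC50; mean ± SD of three independent experiments.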

[1] = target: T1, Receptor-type tyrosine-protein kinase FLT3 (Homo sapiens, UniProt P36888); assay: Inhibition of human FLT3 using EAIYAAPFAKKK as substrate preincubated for 20 mins followed by [gamma-33P]-ATP addition measure after 120 mins by filter binding method; summary of the method: as §1
T1 sequence (P36888 whole entry): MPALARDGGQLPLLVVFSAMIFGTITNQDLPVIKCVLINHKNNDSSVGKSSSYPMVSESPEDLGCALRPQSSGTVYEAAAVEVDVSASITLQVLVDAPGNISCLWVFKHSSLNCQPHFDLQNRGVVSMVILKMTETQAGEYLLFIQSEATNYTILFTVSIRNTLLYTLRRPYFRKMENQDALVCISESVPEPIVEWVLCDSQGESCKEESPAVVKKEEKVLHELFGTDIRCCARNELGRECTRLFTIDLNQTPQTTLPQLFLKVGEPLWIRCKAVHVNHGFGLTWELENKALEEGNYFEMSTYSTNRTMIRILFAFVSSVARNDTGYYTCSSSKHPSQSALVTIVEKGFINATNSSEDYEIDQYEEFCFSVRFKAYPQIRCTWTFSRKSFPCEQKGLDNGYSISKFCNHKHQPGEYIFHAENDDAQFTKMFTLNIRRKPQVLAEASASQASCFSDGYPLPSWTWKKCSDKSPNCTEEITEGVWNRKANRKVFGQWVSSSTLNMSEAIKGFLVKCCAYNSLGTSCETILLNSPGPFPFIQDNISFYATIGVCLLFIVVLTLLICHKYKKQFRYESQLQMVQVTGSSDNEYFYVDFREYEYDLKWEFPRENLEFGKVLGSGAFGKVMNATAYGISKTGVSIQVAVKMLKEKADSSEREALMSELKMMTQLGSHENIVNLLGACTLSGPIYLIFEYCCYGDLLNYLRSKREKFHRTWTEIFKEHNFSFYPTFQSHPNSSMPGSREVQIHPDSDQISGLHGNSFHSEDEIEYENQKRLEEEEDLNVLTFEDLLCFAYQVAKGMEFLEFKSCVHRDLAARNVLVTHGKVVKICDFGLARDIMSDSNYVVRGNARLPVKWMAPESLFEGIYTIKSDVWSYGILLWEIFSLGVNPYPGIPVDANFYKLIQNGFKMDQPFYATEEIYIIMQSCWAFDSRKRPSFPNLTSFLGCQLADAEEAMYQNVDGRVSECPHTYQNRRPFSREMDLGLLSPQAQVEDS

MV4-11 [2] = assay: Growth inhibition of human MV4-11 cells at 1 uM after 72 hrs by CellTiter-Glo assay relative to control; assay type: functional; conditions: MV4-11, 72 h, read-out: GI
[3] = target: CDK2/Cyclin A1 (Homo sapiens) (UniProt P24941+P78396); assay: Inhibition of human CDK2/Cyclin A1 assessed as residual activity at 0.123 uM using histone H1 as substrate preincubated for 20 mins followed by [gamma-33P]-ATP addition measure after 120 mins by filter binding method relative to control; assay type: protein-complex assay
[4] = target: Receptor-type tyrosine-protein kinase FLT3 (Homo sapiens) (UniProt P36888); assay: Inhibition of human FLT3 assessed as residual activity at 0.123 uM using EAIYAAPFAKKK as substrate preincubated for 20 mins followed by [gamma-33P]-ATP addition measure after 120 mins by filter binding method relative to control
MV4-11 [5] = assay: Growth inhibition of human MV4-11 cells after 72 hrs by CellTiter-Glo assay; assay type: functional, cell-based; conditions: MV4-11, 72 h
Summary of the method: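 MV4-11 cells grown in IMDM with 10% FBS, 2% L-glutamine and 1% pen/strep at 37 °C, 5% CO2. Seeded at 10000 cells/well and exposed to compound at various concentrations for 72 h. Viability read by CellTiter-Glo luminescence.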

[6] = Lipophilicity, log P of the compound; assay type: physicochemical; conditions: octanol/water
[7] = target: Cyclin-dependent kinase 4/cyclin D1 (Homo sapiens, UniProt P11802); assay: Inhibition of human CDK4/Cyclin D1 using RB protein as substrate preincubated for 20 mins followed by [gamma-33P]-ATP addition measure after 120 mins by filter binding method; assay type: protein-complex assay
Cyclin-dependent kinase 4/cyclin D1, sequence (P11802 whole entry): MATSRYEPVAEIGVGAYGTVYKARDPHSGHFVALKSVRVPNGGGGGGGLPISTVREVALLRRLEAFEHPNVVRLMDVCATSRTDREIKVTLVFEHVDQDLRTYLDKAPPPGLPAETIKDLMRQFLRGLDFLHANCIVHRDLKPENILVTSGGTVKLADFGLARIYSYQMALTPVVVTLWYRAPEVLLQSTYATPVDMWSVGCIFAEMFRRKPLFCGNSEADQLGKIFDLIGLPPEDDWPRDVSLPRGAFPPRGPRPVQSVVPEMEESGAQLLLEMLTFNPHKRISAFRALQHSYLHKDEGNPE
Cyclin-dependent kinase 4/cyclin D1, sequence (P24385 whole entry, further chain): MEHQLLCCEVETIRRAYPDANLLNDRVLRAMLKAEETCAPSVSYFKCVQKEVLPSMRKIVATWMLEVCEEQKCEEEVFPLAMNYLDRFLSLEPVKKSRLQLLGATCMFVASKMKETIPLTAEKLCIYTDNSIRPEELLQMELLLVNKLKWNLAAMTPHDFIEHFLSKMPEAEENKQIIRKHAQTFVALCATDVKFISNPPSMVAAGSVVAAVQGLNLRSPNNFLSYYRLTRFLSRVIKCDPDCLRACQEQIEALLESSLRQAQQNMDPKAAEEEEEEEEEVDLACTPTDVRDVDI
Summary of the method: (§2)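 Compound preincubated with kinase 20 min at room temperature. Reaction started with 10 μM [γ-33P]ATP and run 120 min at 25°C. Filter-binding read-out, curve-fitted IC50; mean ± SD of three independent experiments.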

CDK6/cyclin D1 = CDK6/cyclin D1 (Homo sapiens, UniProt Q00534); assay: Inhibition of human CDK6/Cyclin D1 using RB protein as substrate preincubated for 20 mins followed by [gamma-33P]-ATP addition measure after 120 mins by filter binding method; assay type: protein-complex assay; summary of the method: as §2
CDK6/cyclin D1, sequence (P24385 whole entry): as the sequence (P24385 whole entry, further chain) above
CDK6/cyclin D1, sequence (Q00534 whole entry): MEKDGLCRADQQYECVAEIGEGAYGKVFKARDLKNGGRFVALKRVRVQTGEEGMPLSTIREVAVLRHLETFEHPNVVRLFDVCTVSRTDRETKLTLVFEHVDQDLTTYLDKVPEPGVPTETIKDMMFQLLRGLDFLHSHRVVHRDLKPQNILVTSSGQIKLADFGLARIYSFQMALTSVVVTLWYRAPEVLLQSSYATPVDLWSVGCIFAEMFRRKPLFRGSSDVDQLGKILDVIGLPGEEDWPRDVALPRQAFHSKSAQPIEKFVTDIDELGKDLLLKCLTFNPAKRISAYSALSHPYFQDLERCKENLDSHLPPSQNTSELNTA

RS4-11 = assay: Growth inhibition of human RS4:11 cells after 72 hrs by CellTiter-Glo assay; assay type: functional; conditions: RS4-11, 72 h
MCF7 = assay: Growth inhibition of human MCF7 cells after 72 hrs by CellTiter-Glo assay; assay type: functional; conditions: MCF7, 72 h
HCT-116 = assay: Growth inhibition of human HCT116 cells after 72 hrs by CellTiter-Glo assay; assay type: functional; conditions: HCT-116, 72 h
NCI-H82 = assay: Growth inhibition of human NCI-H82 cells after 72 hrs by CellTiter-Glo assay; assay type: functional; conditions: NCI-H82, 72 h
[8] = Terminal half life in human liver microsomes by LC-MS/MS analysis; assay type: ADME, microsome; conditions: read-out: beta t1/2 (converted)
Summary of the method: (§3)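 Metabolic stability measured by incubating compound in human, rat, mouse, dog and monkey liver microsomes. Terminal t1/2 determined.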

[9] = Intrinsic clearance in human liver microsomes by LC-MS/MS analysis; assay type: ADME, microsome; conditions: read-out: CLH
[10] = Terminal half life in rat liver microsomes by LC-MS/MS analysis; assay type: ADME, microsome; conditions: read-out: beta t1/2 (converted); summary of the method: as §3
[11] = Intrinsic clearance in rat liver microsomes by LC-MS/MS analysis; assay type: ADME, microsome; conditions: read-out: CLH
[12] = Terminal half life in mouse liver microsomes by LC-MS/MS analysis; assay type: ADME, microsome; conditions: read-out: beta t1/2 (converted); summary of the method: as §3
[13] = Intrinsic clearance in mouse liver microsomes by LC-MS/MS analysis; assay type: ADME, microsome; conditions: read-out: CLH
[14] = Terminal half life in dog liver microsomes by LC-MS/MS analysis; assay type: ADME, Canis lupus familiaris, microsome; conditions: read-out: beta t1/2 (converted); summary of the method: as §3
[15] = Intrinsic clearance in dog liver microsomes by LC-MS/MS analysis; assay type: ADME, Canis lupus familiaris, microsome; conditions: read-out: CLH
[16] = Terminal half life in cynomolgus monkey liver microsomes by LC-MS/MS analysis; assay type: ADME, Macaca fascicularis, microsome; conditions: read-out: beta t1/2 (converted); summary of the method: as §3
[17] = Intrinsic clearance in cynomolgus monkey liver microsomes by LC-MS/MS analysis; assay type: ADME, Macaca fascicularis, microsome; conditions: read-out: CLH
MGC-803 = assay: Growth inhibition of human MGC803 cells after 72 hrs by CellTiter-Glo assay; assay type: functional; conditions: MGC-803, 72 h

IC50 (CDK2/Cyclin A1) [nM]	IC50 [1] [nM]	IC50 (MV4-11 [5]) [nM]	SMILES	inhibition of growth at 1 µM (MV4-11 [2]) [%]	other results
58.6	0.958		O=C(Nc1ccc(CN2CCOCC2)cc1)c1n[nH]cc1Nc1nc(Cl)nc2ccccc12	91.1	
3.89	2.31		CC(C)c1cc2c(Nc3c[nH]nc3C(=O)Nc3ccc(CN4CCN(C)CC4)cc3)ncnc2s1		
13.6	0.13		CCN(CC)Cc1ccc(NC(=O)c2n[nH]cc2Nc2ncnc3[nH]ccc23)cc1		
3.03	0.32		CN1CCCN(Cc2ccc(NC(=O)c3n[nH]cc3Nc3ncnc4sccc34)cc2)CC1		
4.49	1.03	53	O=C(Nc1ccc(CN2CCNCC2)cc1)c1n[nH]cc1Nc1ncnc2[nH]ccc12		logP [6]: 1.22
697	197		COc1ccc2c(Nc3c[nH]nc3C(=O)Nc3ccc(CN4CCN(C)CC4)cc3)ccnc2c1	22.6	
24.1	16.9		O=C(Nc1ccc(CN2CCOCC2)cc1)c1n[nH]cc1Nc1ccnc2ccc(Br)cc12	93.7	
	97.4		COc1ccc2c(Nc3c[nH]nc3C(=O)Nc3ccc(CN4CCOCC4)cc3)ccnc2c1	22.2	Activity [3]: 75%
11.6	6.15	35	O=C(Nc1ccc(CN2CCOCC2)cc1)c1n[nH]cc1Nc1ncnc2ccsc12		
29.8	3.78		COc1ccc2ncnc(Nc3c[nH]nc3C(=O)Nc3ccc(CN4CCOCC4)cc3)c2c1	53.1	
2.08	0.34	19	O=C(Nc1ccc(CN2CCNCC2)cc1)c1n[nH]cc1Nc1ncnc2sccc12		logP [6]: 2.65
7.25	2.06	21	O=C(Nc1ccc(CN2CCOCC2)cc1)c1n[nH]cc1Nc1ncnc2[nH]ccc12		
2.05	1.05		O=C(Nc1ccc(CNC2CC2)cc1)c1n[nH]cc1Nc1ncnc2sccc12		
1.08	1.37	11	Cc1csc2ncnc(Nc3c[nH]nc3C(=O)Nc3ccc(CN4CCOCC4)cc3)c12		

More lines, now with the values behind:

SMILES	IC50 (CDK2/Cyclin A1) [nM]	IC50 [1] [nM]	IC50 (MV4-11 [5]) [nM]	inhibition of growth at 1 µM (MV4-11 [2]) [%]	other results
O=C(Nc1ccc(CN2CCOCC2)cc1)c1n[nH]cc1Nc1ccnc2ccccc12				42	Activity [3]: 57.7%; Activity [4]: 40.8%
Cc1csc2ncnc(Nc3c[nH]nc3C(=O)Nc3ccc(CN4CCN(C)CC4)cc3)c12	4.49	0.167			
Cc1sc2ncnc(Nc3c[nH]nc3C(=O)Nc3ccc(CN4CCOCC4)cc3)c2c1C	7.34	3.52	30		
CCc1cc2c(Nc3c[nH]nc3C(=O)Nc3ccc(CN4CCOCC4)cc3)ncnc2s1	3.3	1.56	34		
O=C(Nc1ccc(CN2CCOCC2)cc1)c1n[nH]cc1Nc1nccc2ccccc12	287	42.4		50.4	
O=C(Nc1ccc(CN2CCOCC2)cc1)c1n[nH]cc1Nc1ncnc2sccc12	3.36	0.623		98.5	IC50 [7]: 2.4 nM; IC50 (CDK6/cyclin D1): 3.88 nM; GI50 (RS4-11): 170 nM; GI50 (MCF7): 610 nM; GI50 (HCT-116): 580 nM; GI50 (NCI-H82): 290 nM; half-life [8]: 8.28 min; CLint scaled [9]: 165 mL/min/kg; half-life [10]: 7.08 min; CLint scaled [11]: 352 mL/min/kg; half-life [12]: 7.2 min; CLint scaled [13]: 765 mL/min/kg; half-life [14]: 1.5 min; CLint scaled [15]: 1330 mL/min/kg; half-life [16]: 10.9 min; CLint scaled [17]: 171 mL/min/kg; GI50 (MGC-803): 210 nM
Cc1cc2c(Nc3c[nH]nc3C(=O)Nc3ccc(CN4CCN(C)CC4)cc3)ncnc2s1		0.384			
O=C(Nc1ccc(CN2CCOCC2)cc1)c1n[nH]cc1Nc1cc(C(F)(F)F)nc2ccccc12				4.7	Activity [3]: 99.7%; Activity [4]: 83.2%
CN1CCN(Cc2ccc(NC(=O)c3n[nH]cc3Nc3ncnc4occc34)cc2)CC1	16.5	2.56 to 2.65		94.7	IC50 [7]: 5.67 nM; IC50 (CDK6/cyclin D1): 5.09 nM
CN1CCN(Cc2ccc(NC(=O)c3n[nH]cc3Nc3ccnc4ccccc34)cc2)CC1				98.8	Activity [3]: 26.5%; Activity [4]: 27.7%
COc1ccc2nccc(Nc3c[nH]nc3C(=O)Nc3ccc(CN4CCN(C)CC4)cc3)c2c1				64.4	Activity [3]: 32.5%; Activity [4]: 10.4%
CN1CCN(Cc2ccc(NC(=O)c3n[nH]cc3Nc3ccnc4ccc(Br)cc34)cc2)CC1	5.74	4.84		97.2	
CN1CCN(Cc2ccc(NC(=O)c3n[nH]cc3Nc3ncnc4ccsc34)cc2)CC1	9.32	0.47	23		IC50 [7]: 3.1 nM; IC50 (CDK6/cyclin D1): 4.11 nM
CCN(CC)Cc1ccc(NC(=O)c2n[nH]cc2Nc2ncnc3sccc23)cc1	1.59	5.36			
CC(C)c1cc2c(Nc3c[nH]nc3C(=O)Nc3ccc(CN4CCOCC4)cc3)ncnc2s1	9.85	7.63	15		
Cc1sc2ncnc(Nc3c[nH]nc3C(=O)Nc3ccc(CN4CCN(C)CC4)cc3)c2c1C	1.9	0.576			
CN1CCN(Cc2ccc(NC(=O)c3n[nH]cc3Nc3nccc4ccccc34)cc2)CC1					Activity [3]: 60.5%; Activity [4]: 24.5%
CN1CCN(Cc2ccc(NC(=O)c3n[nH]cc3Nc3ncnc4ccccc34)cc2)CC1	8.27	3.17			
O=C(Nc1ccc(CN2CCOCC2)cc1)c1n[nH]cc1Nc1ncnc2ccccc12	5.3	0.588	23		
CCc1cc2c(Nc3c[nH]nc3C(=O)Nc3ccc(CN4CCN(C)CC4)cc3)ncnc2s1	1.87	0.101			
O=C(Nc1c[nH]nc1C(=O)Nc1ccc(CN2CCOCC2)cc1)c1ccccc1	318	42.6	450		
